# Published values of several laboratories.
SMILES,species,matrix,route,dose,setting,bioavailability [%]
N[C@@H](CSSC[C@H](N)C(=O)O)C(=O)O,Kunming mouse,plasma,oral,50 mg/kg,,15.1
CCc1cc(C(=O)NC)c2nccc(N3CCc4c(cc(Cn5ccnc5)cc4-c4cn(C)nc4C(F)(F)F)C3=O)c2c1,male CD-1 mouse,plasma,oral,150 mg/kg,,252
CSc1cc(Oc2ccnc3[nH]c(=O)cnc23)ccc1NC(=O)Nc1cc(C(C)(C)C)nn1-c1ccccc1,BALB/c mouse,plasma,oral,10 mg/kg,,58
NC[C@@H]1O[C@H](O[C@H]2[C@@H](O)[C@H](O[C@@H]3[C@@H](O)[C@H](N)C[C@H](N)[C@H]3O[C@H]3O[C@H](CO)[C@@H](O)[C@H](O)[C@H]3N)O[C@@H]2CO)[C@H](N)[C@@H](O)[C@@H]1O,male BALB/c mouse,plasma,oral,500 mg/kg,,0.3
O=C(CC1Cc2ccccc2C1)N[C@H](CN1CCCC1)[C@H](O)c1ccc(OC(F)(F)F)cc1,CD-1 mouse,plasma,oral,10 mg/kg,,34
CCOc1ccc(Cc2cc([C@@H]3O[C@H](CO)[C@@H](O)[C@H](O)[C@H]3O)ccc2Cl)cc1,male C57BL/6 mouse,plasma,oral,1 mg/kg,,67
CCN1CCN(Cc2cc(NC(=O)c3ccc(C)c(-c4ccc5nc(NC(=O)C6CC6)cn5n4)c3)cc(C(F)(F)F)c2)CC1,Swiss mouse,plasma,oral,10 mg/kg,,4
C=CC(=O)Nc1cccc(Nc2nc(Nc3ccc(N4CCN(C(C)=O)CC4)cc3OC)ncc2C(F)(F)F)c1,female mouse,plasma,oral,20 mg/kg,,65
CN[C@@H](C)C(=O)N[C@H]1CN(C(=O)CC(C)C)CC[C@H]2CC[C@@H](C(=O)NC(c3ccccc3)c3ccccc3)N2C1=O,SCID mouse,plasma,oral,100 mg/kg,tumour-bearing,42.7
CCCCCCCC(=O)N[C@H](CN1CCCC1)[C@H](O)c1ccc2c(c1)OCCO2,CD-1 mouse,plasma,oral,10 mg/kg,,< 1
COc1cc(OC)c2nccc(N3CCc4c(cc(Cn5ccnc5)cc4-c4cn(C)nc4C(F)(F)F)C3=O)c2c1,male CD-1 mouse,plasma,oral,50 mg/kg,,452
Oc1ccc(C(c2ccc(O)cc2)(C(F)(F)F)C(F)(F)F)cc1,mouse,plasma,oral,34 mg/kg,single dose,3 to 6
CC[C@H](C)[C@@H]1NC(=O)[C@@](C)(NC(=O)[C@H](CCCNC(=N)N)NC(=O)[C@H](CC(C)C)NC(=O)[C@@H](NC(=O)[C@H](CCC(N)=O)NC(=O)[C@H](CC(C)C)NC(C)=O)[C@@H](C)O)CCCC=CCCC[C@@](C)(C(=O)N[C@@H](CC(C)C)C(=O)N[C@@H](Cc2ccc3ccccc3c2)C(N)=O)NC(=O)[C@H](CCCNC(=N)N)NC(=O)[C@H](CCC(N)=O)NC1=O,male BALB/c mouse,plasma,intramuscular,5 mg/kg,,20.6
CCN1CC(=O)NC(CC(C)C)C(=O)N(C)C(C)C(=O)NC(CC(C)C)C(=O)N2CCCC2C(=O)N(CC2CCOCC2)CC(=O)NC(CC(C)C)C(=O)N(C)C(C)C(=O)NC(C)C(=O)N2CCCC2C1=O (centres unmarked),mouse,plasma,oral,200 mg/kg,,50
COc1ccc2nccc(N3CCc4c(cc(Cn5ccnc5)cc4-c4cn(C)nc4C(F)(F)F)C3=O)c2c1,male CD-1 mouse,plasma,oral,10 mg/kg,,34
Nc1ncc(-c2ccncc2)nc1Nc1ccc2[nH]ccc2c1,male C57BL/6 mouse,plasma,oral,30 mg/kg,,89
COc1nc2[nH]c(C(F)(F)F)nc2nc1Nc1ccc(OC(F)(F)F)cc1F,C57BL/6 mouse,plasma,oral,10 mg/kg,,21
Cc1c(C(=O)Nc2ccccc2)sc(N)c1C(N)=O,male CD-1 mouse,plasma,oral,10 mg/kg,,34
O=C(NCCN1CCCC1)c1cc(-c2ccc(CN3CCOCC3)cc2)nc2ccc(F)cc12,female NMRI mouse,blood,oral,3 mg/kg,,74
Oc1ccc(-c2nc(-c3ccc(Oc4ccc(C(F)(F)F)cc4)cc3)no2)cc1,female CD-1 mouse,plasma,oral,50 mg/kg,,100
COc1nc(-c2cc(C)c(N[C@@H](C)c3ccc(F)cc3)nn2)ccc1-n1cnc(C)c1,male CD-1 mouse,plasma,oral,5 mg/kg,single dose,63.1
c1ccc2[nH]c(CNc3nc(N4CCOCC4)nc4c3ncn4-c3ccsc3)nc2c1,mouse,plasma,intravenous,1 mg/kg,,0
Cc1ccc2cncc(N3CCc4c(cc(Cn5ccnc5)cc4-c4cn(C)nc4C(F)(F)F)C3=O)c2c1,male CD-1 mouse,plasma,oral,50 mg/kg,,56
CN1CCc2c(c3ccccc3n2Cc2ccc(C(=O)NO)cc2)C1,male CD-1 mouse,plasma,oral,30 mg/kg,,~6
CCc1cc(OC)c2nccc(N3CCc4c(cc(Cn5ccnc5)cc4-c4cn(C)nc4C(F)(F)F)C3=O)c2c1,male CD-1 mouse,plasma,oral,150 mg/kg,,135
CCc1ccc(Cc2cc([C@@H]3O[C@H](CO)[C@@H](O)[C@H](O)[C@H]3O)cc3c2CCC3)cc1,male C57BL/6 mouse,plasma,oral,3 mg/kg,,> 100
